Measured values collected from several papers.
Lines come from different studies, so protocols differ.
Target: PAS domain-containing serine/threonine-protein kinase (PASK, Homo sapiens, UniProt Q96RG2)

CCN(CC)CCNC(=O)c1c(C)[nH]c(/C=C2\C(=O)Nc3ccc(F)cc32)c1C — inhibition (enzyme activity, inhibitor; 0.3 µM): -5%
CC(C)(C)c1nc2c(s1)c1nc(N)ncc1c1ccc(NS(=O)(=O)c3c(F)cccc3F)c(F)c12 — remaining activity (enzyme activity, inhibitor, radiometric; 1 µM): 99%
O=C1NC(=O)c2cc(Nc3ccc(F)cc3)c(Nc3ccc(F)cc3)cc21 — remaining signal (cell-free assay; 0.5 µM): 91.3%
COc1cc(Cl)c(C(=O)N[C@@H](CN[C@H]2CC[C@@H](N)CC2)Cc2ccc(C#N)cc2)cc1-c1ccc(CN[C@H](C)c2ccc(C)cc2)o1 — remaining activity (enzyme activity, inhibitor; 1 µM): 72%
COc1cc2ncnc(Nc3ccc(Oc4ccccc4)cc3C)c2cc1OC — inhibition (enzyme activity, inhibitor; 1 µM): -2%
O=C(Nc1cnn(-c2csc(C(=O)NC3COC3)c2)c1)Nc1c(F)cccc1Cl — remaining activity (enzyme activity, inhibitor; 5 µM): 99.7%
CCCOc1ccc(OC)c(F)c1C(=O)c1ccc(C(=O)N[C@@H]2CNC[C@H]2NC(=O)c2ccc3[nH]ncc3c2)cc1 — remaining activity (enzyme activity, inhibitor; 10 µM): 6%
CNC(=O)c1cc(Oc2ccc(NC(=O)Nc3ccc(Cl)c(C(F)(F)F)c3)cc2)ccn1 — inhibition (enzyme activity, inhibitor; 0.3 µM): -6%
Cc1ncc([N+](=O)[O-])n1C(=NO)c1ccccc1C(F)(F)F — inhibition (enzyme activity, inhibitor; 10 µM): 11.2%
CC/C(=N\NC(=O)NCc1cccc(O)c1)c1ccc(O)c(C)c1O — inhibition (enzyme activity, inhibitor; 0.1 µM): -0.2%
Cc1ccc(Nc2nccc(N(C)c3ccc4c(C)n(C)nc4c3)n2)cc1S(N)(=O)=O — inhibition (enzyme activity, inhibitor; 10 µM): 1%
Cc1sc(C(=O)NC2COC2)cc1-n1cc(NC(=O)Nc2c(F)cccc2Cl)cn1 — remaining activity (enzyme activity, inhibitor; 10 µM): 96.1%
Cc1cnc(NC2CCOCC2)nc1-n1cnc(C(=O)NC(CN)c2cc(F)cc(Cl)c2)c1 (stereo not shown) — remaining activity (enzyme activity, inhibitor, radiometric; 1 µM): 96%
